Compound activity (PubChem)
TLR4-MyD88 BLA = TLR4-MyD88 interaction inhibition in cells; O00206+Q99836; HeLa CL3-4 TLR4/MyD88 BLA complementation, FRET ratio; inhibition, % at 8.4 µM; 0.18% of 200,000 active; AID 861; in the data active = inhibition above about 25%;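 note: 0% = vehicle and 100% = reference inhibitor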
NOD2 RIPK2 PPI = inhibitors of human NOD2-RIPK2 interaction; O43353; CHO BLA complementation NOD2-RIPK2, CCF4 ratio; inhibition, % at 4.98 µM; 0.38% of 360,000 active; AID 624267; in the data active = inhibition above about 21%;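 note: 0% = vehicle only and 100% = reference blocker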
MC4R ag barr = human MC4R agonism via beta-arrestin; U2OS MC4R beta-arrestin complementation, luminescence; percent of melanotan II response, DMSO zero; activation, % at 8.9 µM; 0.98% of 360,000 active; AID 540308;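 active = activation above a per-plate cutoff, the mean activation of sample wells on that plate plus 3 SD, cut at about 8% in these data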
NTR1 ag = activates human neurotensin receptor 1; NTR1-U2OS beta-arrestin-GFP spot imaging, agonist mode; activation, % at 20 µM; 0.17% of 330,000 active; AID 493036;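 active = activation at or above 40% of the spot to cytoplasm intensity ratio, with at least 20 cells analyzed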;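 note: 0% = DMSO without peptide and 100% = 100 nM NTR1 peptide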
MC4R antagonist = blocks human MC4R cAMP signaling | MC4R-expressing cells, MTII-stimulated cAMP, LANCE TR-FRET | AID 540295 | P32245 | inhibition, % at 6.5 µM | 0.48% of 360,000 active;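 active = inhibition above its plate's cutoff, the mean of tested wells on that plate plus 3 SD, cut at about 29% in these data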;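 note: 0% = Melanotan II alone and 100% = Melanotan II plus saturating MCL0020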
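Assay system: human MC4R-expressing U2OS cells; reagent: Melanotan II stimulation of cells; dosing: 6.5 µM single dose; timing: compound 30 min, challenge 1 h, detection 1 h; signal: TR-FRET cAMP assay; replicates: one well per compound, no replicates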
TLR9-MyD88 inh = TLR9-MyD88 interaction inhibition. Q9NR96+Q99836. CHO BLA complementation TLR9-MyD88, CCF4 FRET ratio. inhibition, % at 4.98 µM. 0.21% of 340,000 active;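 active = inhibition above the mean over all tested compounds plus 3 SD, cut at about 21% in these data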;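 note: 0% = DMSO only wells and 100% = clavulanate BLA inhibitor control wells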
MC4R barr conf = human MC4R beta-arrestin agonism confirmation. activation, % at 8.9 µM. U2OS MC4R beta-arrestin recruitment, luminescence; scaled DMSO 0%, Melanotan II 100%. AID 602192. 31% of 2,400 active. shares compounds with MC4R ag barr;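 active = mean activation across replicates above the hit cutoff set in the earlier primary screen, cut at about 8% in these data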
MOR-DOR barr ag = activates mu-delta opioid heterodimer, MC4R agonist counter-screen | U2OS PathHunter beta-arrestin, beta-gal luminescence; percent of deltorphin B response, DMSO zero | activation, % at 9.2 µM | AID 602194 | 5.8% of 2,400 active | shares compounds with MC4R ag barr;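 active = mean activation across replicates exceeds the hit threshold derived in the earlier primary screen, cut at about 18% in these data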;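 note: 100% = deltorphin B at 0.9 µM final and 0% = DMSO alone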
Target sequence (P35372 whole entry, looked up): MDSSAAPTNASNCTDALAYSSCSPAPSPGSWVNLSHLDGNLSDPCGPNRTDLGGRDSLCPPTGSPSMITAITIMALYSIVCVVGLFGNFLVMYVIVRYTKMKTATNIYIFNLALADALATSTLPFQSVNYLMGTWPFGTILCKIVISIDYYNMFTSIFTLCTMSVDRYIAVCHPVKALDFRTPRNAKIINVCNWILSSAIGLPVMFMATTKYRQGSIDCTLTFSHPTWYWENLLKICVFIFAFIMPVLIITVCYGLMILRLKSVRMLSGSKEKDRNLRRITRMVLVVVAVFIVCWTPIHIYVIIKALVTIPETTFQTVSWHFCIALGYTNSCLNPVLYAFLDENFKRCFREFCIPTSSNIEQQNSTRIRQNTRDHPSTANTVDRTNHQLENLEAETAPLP
Target sequence (P41143 whole entry, looked up): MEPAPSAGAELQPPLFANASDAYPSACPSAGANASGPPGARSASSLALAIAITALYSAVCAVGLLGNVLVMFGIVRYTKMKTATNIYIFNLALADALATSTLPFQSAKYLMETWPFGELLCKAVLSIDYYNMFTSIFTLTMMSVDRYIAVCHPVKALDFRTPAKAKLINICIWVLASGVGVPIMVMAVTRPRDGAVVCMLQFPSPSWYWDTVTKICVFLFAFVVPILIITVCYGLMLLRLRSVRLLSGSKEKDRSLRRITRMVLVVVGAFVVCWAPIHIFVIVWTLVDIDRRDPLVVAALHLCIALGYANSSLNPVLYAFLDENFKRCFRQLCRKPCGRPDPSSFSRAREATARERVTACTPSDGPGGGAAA
Numbers without * were called inactive; . = no result shown. Shown are actives, neighbours in structure and some others; about 1.9% of the full set was active somewhere.

SMILES | TLR4-MyD88 BLA | NOD2 RIPK2 PPI | MC4R ag barr | NTR1 ag | MC4R antagonist | TLR9-MyD88 inh | MC4R barr conf | MOR-DOR barr ag
CCn1c2c(c(=N)c3c1CCC3)CCCC2 | . | -5 | -2 | 1 | -2 | . | . | .
NC(Cc1ccc(F)cc1)c1csc(Nc2cc(Oc3ccccc3)ncn2)n1 (stereo not drawn) | . | 4 | 13* | . | -3 | . | 14* | 12
CCN(c1ccccc1)S(=O)(=O)c1cccc(C(=O)NCC(c2cccs2)N2CCOCC2)c1 (stereo not drawn) | . | -14 | 1 | 1 | 5 | -3 | . | .
COc1ccc(-c2csc(C3=C(O)CN(Cc4ccc(Cl)cc4)C3=N)n2)cc1OC | 5 | 8 | 102* | 7 | 6 | -2 | 21* | 11
COc1cc(NC(=O)CSc2nc3ccccc3c(=O)n2C)ccc1NC(=O)c1ccco1 | 10 | -4 | 14* | 5 | 20 | -2 | 0 | 17
Cc1cccc2sc(N(CCCN(C)C)C(=O)c3ccc(Cl)s3)nc12 | -2 | 8 | 11* | 5 | 0 | -20 | 4 | 6
Cc1cc(C)cc(NC(=O)Cn2nnc(C(=O)NCCc3ccccc3)c2N)c1 | . | 11 | 1 | 2 | 0 | 6 | . | .
Nc1ccc(S(=O)(=O)Nc2nccc(/C=C/c3ccc(Cl)cc3)n2)cc1 | . | -5 | 21* | 0 | 5 | -1 | -1 | 2
COc1ccc(/C=N/Nc2cc(C)nc3ccc(OC)cc23)c(OC)c1 | . | 19 | 32* | 17 | -12 | 2 | 57* | 43*
COc1ccc(/C=N/NC(=S)Nc2cc(C(F)(F)F)ccc2Cl)cc1 | . | -1 | 24* | 1 | -8 | . | 2 | 4
C=C(C)Cn1c(=O)c2c(nc3n2CCCN3Cc2ccccc2)n(C)c1=O | . | -5 | -2 | 0 | -1 | 5 | . | .
CCC(C)c1ccc(NC(=S)NC(C)C2CCCO2)cc1 (stereo not drawn) | -4 | -3 | -2 | 2 | 0 | -1 | . | .
COc1cccc(CC2(CO)CCCN(Cc3cn[nH]c3-c3ccccc3)C2)c1 (stereo not drawn) | -18 | -6 | -1 | 0 | 3 | 0 | . | .
C=CCNC(=O)c1c(CSc2ccc(Cl)cc2)noc1C(=O)NCc1ccccc1 | . | -6 | 1 | 0 | 5 | 3 | . | .
CC(C)c1ccc(NS(=O)(=O)c2ccc(-n3cccn3)cc2)cc1 | . | 2 | 13* | 10 | 3 | -6 | 17* | 11
O=C(CNC(=O)N1CC(=O)Nc2ccccc21)NCc1ccccc1Cl | . | -3 | -2 | 0 | 1 | 0 | . | .
CCOC(=O)c1ccc(NC(=O)CSC2=NN3CCCC(=O)N=C3S2)cc1 | . | 1 | -1 | -1 | -3 | 0 | . | .
Nc1c(C(=O)Nc2ccc(S(=O)(=O)N3CCCC3)cc2)sc2nc3cc4c(cc3cc12)CCC4 | 2 | -1 | -1 | . | 19 | 0 | . | .
CCOCCCNC(=O)Cn1cnc2sc(C)c(S(=O)(=O)N3CCN(c4ncccn4)CC3)c2c1=O | -9 | -2 | 2 | 0 | -8 | -6 | . | .
C=CCNC(=O)/C(C#N)=C/c1cn(-c2ccccc2)nc1-c1cccs1 | 18 | -9 | 33* | 5 | 12 | -9 | 9.1* | 9
CCNc1nc(=S)nc(NCc2ccccc2)[nH]1 | -6 | . | . | -1 | . | . | . | .
CC1(NC(=O)Cc2c(Cl)cccc2Cl)CCS(=O)(=O)C1 (stereo not drawn) | . | -2 | -2 | 3 | 2 | -5 | . | .
O=C(Nc1ccc(Oc2ccccc2)cc1)C1CCCN(c2ncccn2)C1 (stereo not drawn) | -3 | -12 | 9.9* | 5 | 4 | 2 | 0 | 3
NC(=O)c1c(NC(=O)Cn2nc(C(=O)O)c3ccccc3c2=O)sc2c1CCCC2 | . | -12 | 10* | 33 | 2 | 3 | 8 | 4
CN1C(=O)/C(=C/c2ccc(OCc3ccc(F)cc3)cc2)N(C)C1=S | . | -23 | -1 | 0 | -2 | 12 | . | .
SMILES | TLR4-MyD88 BLA | NOD2 RIPK2 PPI | MC4R ag barr | NTR1 ag | MC4R antagonist | TLR9-MyD88 inh | MC4R barr conf | MOR-DOR barr ag
CCOC(=O)c1nc2sc(C)c(C)c2c(=O)[nH]1 | -14 | -8 | -1 | -2 | 4 | -12 | . | .
CC1(C)C[C@H](O)[C@]2(CO)[C@H](O)C[C@]3(C)C(=CCC4[C@@]5(C)CC[C@H](O)C(C)(C)C5CC[C@]43C)[C@@H]2C1 (stereo partly drawn) | . | 5 | 19* | 8 | 18 | 3 | 25* | 21*
COc1ccc(CNc2nc(NCc3ccc(OC)cc3)c3[nH]cnc3n2)cc1 | . | -3 | 12* | 6 | 5 | -3 | 8.8* | 3
COc1cc(CCC(=O)OCC(=O)Nc2sccc2C(N)=O)cc(OC)c1OC | . | 0 | 0 | 1 | 17 | -6 | . | .
Cc1ncc(CN2CCC(N3CCC(C(=O)N4CCCC4)CC3)CC2)s1 | . | -10 | -4 | 0 | 4 | -7 | . | .
CCOC(=O)Cc1csc(NC(=O)CCCCCN2C(=O)c3cccc4cccc(c34)C2=O)n1 | 1 | 3 | -2 | 1 | 1 | 1 | . | .
COc1cccc(NC(=O)CN(C)C(=O)CCN2C(=O)C3CC=CCC3C2=O)c1 (stereo not drawn) | . | -1 | 4 | -1 | -2 | -3 | . | .
COc1cccc(Nc2nc(C(N)CCc3ccccc3)cs2)n1 (stereo not drawn) | . | 4 | 16* | . | -22 | . | 12* | 13
N#CC(c1ccccc1)c1ccc([N+](=O)[O-])cc1 (stereo not drawn) | . | 8 | . | . | . | . | . | .
COc1cccc(CN(C)C(=O)c2ccc(S(=O)(=O)Nc3ccccc3C)cc2)c1OC | . | -16 | 0 | . | 5 | -8 | . | .
COc1ccc(F)cc1-c1cc(NC(C)=O)c2ncc(-c3cc(OC)c(OC)c(OC)c3)n2c1 | . | -11 | 11* | . | -54 | . | 9.7* | 8
COc1ccc2nc(NC(=O)c3ccc(-n4nc(C)cc4C)cc3)sc2c1 | -11 | -9 | 20* | 9 | -2 | -10 | -3 | 8
CCC(C)c1ccc(C2C3=C(Nc4nc(N)[nH]c(=O)c42)c2ccccc2C3=O)cc1 (stereo not drawn) | . | -13 | 10* | 12 | -16 | 6 | -2 | 1
O=C(Nc1ccc(N2CCCC2)c(Cl)c1)c1ccc([N+](=O)[O-])cc1 | 2 | -3 | 21* | 0 | 3 | -1 | 6 | 9
Cc1nc2ccc(F)cc2cc1C(=O)Nc1ccc(Cl)c(Cl)c1 | -10 | 1 | 9.9* | . | -1 | -9 | -2 | 6
Cc1cc(C=C2C(=O)c3ccccc3C2=O)c(C)n1C | -5 | 7 | 21* | 1 | -6 | 2 | 0 | 10
